This is an account of results in PMC4310013 (Chemical Science, 2014).

Data set [1] is described as follows: Pharmacokinetic studies in C57BL/6 mice. The class given is in vivo. Particulars: male, C57BL/6, mouse, brain, intraperitoneal.
Data set [2] can be described thus: Brain tissue binding assay. The class given is in vitro ADME.
Data set [3] relates to mouse forebrain primary neuronal cultures. Nature of the data set: Neuronal histone acetylation assay. The class given is cell-based. Particulars: 10 μM, 24 h, relative to vehicle. The method in brief:
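Primary mouse forebrain neurons were treated on culture day 13 for 24 h at 10 μM, then formaldehyde-fixed. They were stained with anti-AcH3K9 or anti-AcH4K12 and a green fluorescent secondary, and fluorescence was read by microcytometer. Read-out was the percentage of cells above a baseline threshold set in DMSO-treated cells. Two experiments in triplicate from separate dissections and cultures.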

Data set [4] concerns CK-p25 mice. Nature of the data set: Context-dependent fear conditioning in CK-p25 mice. The data set is classed as in vivo, mouse. Particulars: 1 mg/kg i.p. daily for 10 days. The method in brief: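 CK-p25 male mice induced at 3 months of age for 6 weeks for forebrain p25 expression; p25-lacking heterozygous littermates as controls. Test compound in 5% DMSO, then 30% Cremophor/65% saline, given i.p. daily for 10 days before behaviour; vehicle without compound. Training: 3 min habituation, two 2 s 0.8 mA shocks 30 s apart, 15 s more. Freezing scored on 3 min context re-exposure 24 h later. Mean ± SEM; ANOVA/Tukey or one-tailed t test.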

The subject of data set [5] is hippocampal CA1 neurons of CK-p25 mice. Nature of the data set: Immunohistochemistry of H4K12 acetylation in hippocampal CA1 neurons. The class given is in vivo, mouse. As to conditions: after 10 day treatment, compared to vehicle treated group. In outline: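 Hippocampal tissue from CK-p25 mice given test compound or vehicle i.p. daily for 10 days. Coronal 40 μm slices were permeabilised in 0.1% Triton X-100, blocked, and incubated overnight with acetyl-histone antibody in 0.3% Triton X-100/10% FBS in PBS. Fluorescent secondary and Hoechst nuclear stain followed. Confocal images at identical settings. Mean signal in 20–40 non-apoptotic cells per condition was scored blind. Mean ± SEM.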

Data set [6] relates to CK-p25 mice. Nature of the data set: Tolerability on daily dosing in CK-p25 mice. The class given is in vivo, mouse. In outline: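 Induced CK-p25 mice were given test compound i.p. daily for 10 days, dissolved in 5% DMSO then diluted in 30% Cremophor/65% physiological saline and prepared immediately before injection. Mortality and toxicity were noted over the treatment period.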

For data set [7], the system named is wild-type male C57BL/6 mice. Nature of the data set: Tolerability on daily dosing in wild-type mice. As to conditions: 30 mg/kg daily for 10 consecutive days. The data set is classed as in vivo, mouse.

Entries after “also recorded” stand apart in the source; their conditions may differ.

The term fraction unbound denotes the share of the substance not bound to proteins or other matrix. Regarding `Nc1ccc(-c2ccncc2)cc1NC(=O)N1CCCC1` [BRD6688], the Kp in data set [1] came out at 0.26. Further, in data set [2], the free fraction (fraction unbound) is 0.54. Further, in data set [3], the AcH3K9 acetylation change result is “significant increases” and the AcH4K12 acetylation change entry was “significant increases”. Moreover, the “contextual fear conditioning, freezing” value in the data set on CK-p25 mice [4] was “rescued the memory defects; also recorded: restored the freezing response to normal levels”. In data set [5], the “H4K12 acetylation in hippocampal CA1 neurons” value was “increased H4K12 acetylation”. For the same compound, in the data set on CK-p25 mice [6] (1 mg/kg, CK-p25 mice), the toxicity entry is “No toxicity was observed”. For the same compound, in the data set on CK-p25 mice [6] (10 mg/kg, over 10 day treatment, single study, unknown cause), the mortality is 5 out of 10. The toxicity entry in data set [7] was “No toxicity was observed”.
For `CC(=O)NC1CCN(C(=O)Nc2cc(-c3cccs3)ccc2N)CC1` [BRD3227], in data set [1], the Kp was determined as 0.01.
